Values after ≈ are worked out from the molar mass of the structure shown. Active and inactive are the calls of the source. The calls are words filed in the database; no cut-off is given here.
How the values were obtained:
Type in all cases: functional
Candida albicans [1] = assay: Antifungal activity against Candida albicans ATCC 26555 at 10 mg/disc after 48 hrs by disc-diffusion method
Procedure, shortened: (§1)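 Disc diffusion per Bauer method under NCCLS conditions on nutrient agar/Mueller-Hinton agar. Compound dissolved in sterile DMSO at 10 mg/mL, filtered 0.2 µm, stored frozen at -15 °C; 10 mg/disc in DMSO applied. DMSO control. Inhibition zone diameter measured in mm after 48 h incubation at 28 °C.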

Staphylococcus aureus [2] = assay: Antibacterial activity against Staphylococcus aureus ATCC 12600 at 10 mg/disc after 48 hrs by disc-diffusion method; procedure, shortened: as §1
Aspergillus flavus [3] = assay: Antifungal activity against Aspergillus flavus ATCC 11495 after 24 hrs by microdilution technique
Escherichia coli [4] = assay: Antibacterial activity against Escherichia coli ATCC 11775 at 10 mg/disc after 48 hrs by disc-diffusion method; procedure, shortened: as §1
Bacillus cereus [5] = assay: Antibacterial activity against Bacillus cereus ATCC 14579 after 24 hrs by microdilution technique
Procedure, shortened: (§2)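 MIC by agar microdilution on Mueller-Hinton agar per NCCLS 1997. Bacteria subcultured overnight at 37 °C on MHA, Candida on SDA at 35 °C for 24-48 h, each passaged at least twice. Incubated 37 °C in humid chamber, read after 24 h.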

Candida albicans [6] = assay: Antifungal activity against Candida albicans ATCC 26555 after 24 hrs by microdilution technique; procedure, shortened: as §2
[7] = test system: Radical scavenging activity; assay: Antioxidant activity assessed as DPPH free radical scavenging activity after 20 mins by UV-visible spectrophotometric analysis
Procedure, shortened: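 Kept in the dark at room temperature for 20 min, then absorbance read at 517 nm against DPPH blank, DMSO baseline. % scavenging = [(Ac−At)/Ac]×100; IC50 (µg/mL) from concentration plot; mean ± SEM, n=3, 8 replica each.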

Escherichia coli [8] = assay: Antibacterial activity against Escherichia coli ATCC 11775 after 24 hrs by microdilution technique; procedure, shortened: as §2
Bacillus cereus [9] = assay: Antibacterial activity against Bacillus cereus ATCC 14579 at 10 mg/disc after 48 hrs by disc-diffusion method; procedure, shortened: as §1
Staphylococcus aureus [10] = assay: Antibacterial activity against Staphylococcus aureus ATCC 12600 after 24 hrs by microdilution technique; procedure, shortened: as §2
Aspergillus flavus [11] = assay: Antifungal activity against Aspergillus flavus ATCC 11495 at 10 mg/disc after 48 hrs by disc-diffusion method; procedure, shortened: as §1

Row | SMILES | diameter of the inhibition zone (DIZ) (Candida albicans [1]) | diameter of the inhibition zone (DIZ) (Staphylococcus aureus [2]) | MIC (Aspergillus flavus [3]) | diameter of the inhibition zone (DIZ) (Escherichia coli [4]; DSM 30083 = JCM 1649) | MIC (Bacillus cereus [5]) | MIC (Candida albicans [6]) | Activity [7] | IC50 [7] | MIC (Escherichia coli [8]; DSM 30083 = JCM 1649) | diameter of the inhibition zone (DIZ) (Bacillus cereus [9]) | MIC (Staphylococcus aureus [10]) | diameter of the inhibition zone (DIZ) (Aspergillus flavus [11]) | MIC (Aspergillus flavus [3]; ATCC 11495, 24 h) | diameter of the inhibition zone (DIZ) (Escherichia coli [4]) | MIC (Bacillus cereus [5]; ATCC 14579, 24 h) | MIC (Candida albicans [6]; ATCC 26555, 24 h) | MIC (Escherichia coli [8]; DSM 30083 = JCM 1649, 24 h) | MIC (Staphylococcus aureus [10]; ATCC 12600, 24 h)
1 | COc1cc(-c2[nH]c(=S)n3c(C)nnc3c2C#N)cc(OC)c1OC | inactive | inactive | inactive | inactive | inactive | inactive | Dose-dependent effect | 31.15 µg/mL (≈ 87.2 µM) | inactive | inactive | inactive | inactive |  |  |  |  |  | 
2 | Cc1nnc2c(C#N)c(-c3ccc(F)cc3)[nH]c(=S)n12 | inactive | inactive | inactive | inactive | inactive | inactive | Dose-dependent effect | 72.03 µg/mL (≈ 252 µM) | inactive | inactive | inactive | inactive |  |  |  |  |  | 
3 | N#Cc1c(-c2ccc(F)cc2)[nH]c(=S)n2ncnc12 | 8 mm | 7 mm |  |  |  |  |  |  |  | 6 mm |  | 7 mm | 256 µg/mL (≈ 944 µM) | 8 mm | 128 µg/mL (≈ 472 µM) | 128 µg/mL (≈ 472 µM) | 128 µg/mL (≈ 472 µM) | 128 µg/mL (≈ 472 µM)
4 | N#Cc1c(-c2ccc(F)cc2)[nH]c(=S)n2c(=S)[nH]nc12 | 12 mm | inactive | inactive |  |  |  |  |  |  | 11 mm | inactive | inactive |  | 11 mm | 64 µg/mL (≈ 211 µM) | 32 µg/mL (≈ 105 µM) | 64 µg/mL (≈ 211 µM) | 
5 | COc1cc(-c2[nH]c(=S)n3cnnc3c2C#N)cc(OC)c1OC | 17 mm | 21 mm |  |  |  |  |  |  |  | 18 mm |  | 18 mm | 16 µg/mL (≈ 46.6 µM) | 13 mm | 16 µg/mL (≈ 46.6 µM) | 16 µg/mL (≈ 46.6 µM) | 16 µg/mL (≈ 46.6 µM) | 16 µg/mL (≈ 46.6 µM)
6 | N#Cc1c(N/N=C/c2ccc(F)cc2)nc(=S)[nH]c1-c1ccc(F)cc1 | 15 mm | 19 mm |  |  |  |  |  |  |  | 16 mm |  | 14 mm | 32 µg/mL (≈ 87.1 µM) | 12 mm | 32 µg/mL (≈ 87.1 µM) | 32 µg/mL (≈ 87.1 µM) | 32 µg/mL (≈ 87.1 µM) | 32 µg/mL (≈ 87.1 µM)
7 | N#Cc1c(-c2ccc(Br)cc2)[nH]c(=S)n2c(=O)[nH]nc12 | inactive | 11 mm | inactive | inactive | inactive | inactive |  |  | inactive | inactive |  | inactive |  |  |  |  |  | 64 µg/mL (≈ 184 µM)
8 | Cc1nnc2c(C#N)c(-c3ccc(Br)cc3)[nH]c(=S)n12 | inactive | inactive | inactive | inactive | inactive | inactive |  |  | inactive | inactive | inactive | inactive |  |  |  |  |  | 
9 | Cc1cc(C)n(-c2nc(=S)[nH]c(-c3ccc(F)cc3)c2C#N)n1 | inactive | 13 mm | inactive |  |  | inactive |  |  |  | 12 mm |  | inactive |  | 11 mm | 32 µg/mL (≈ 98.3 µM) |  | 32 µg/mL (≈ 98.3 µM) | 32 µg/mL (≈ 98.3 µM)
10 | N#Cc1c(-c2ccc(Br)cc2)[nH]c(=S)n2ncnc12 | 8 mm | 6 mm |  |  |  |  |  |  |  | 5 mm |  | 7 mm | 256 µg/mL (≈ 771 µM) | 7 mm | 128 µg/mL (≈ 385 µM) | 128 µg/mL (≈ 385 µM) | 128 µg/mL (≈ 385 µM) | 128 µg/mL (≈ 385 µM)
11 | COc1cc(-c2[nH]c(=S)n3nnnc3c2C#N)cc(OC)c1OC | inactive | 14 mm | inactive |  |  | inactive |  |  |  | 12 mm |  | inactive |  | 12 mm | 32 µg/mL (≈ 92.9 µM) |  | 32 µg/mL (≈ 92.9 µM) | 16 µg/mL (≈ 46.5 µM)
12 | O=C1O[C@H]([C@@H](O)CO)C(O)=C1O [ASCORBIC ACID] |  |  |  |  |  |  | Dose-dependent effect | 10 µg/mL (≈ 56.8 µM) |  |  |  |  |  |  |  |  |  | 
13 | COc1ccc(/C=N/Nc2nc(=S)[nH]c(-c3ccc(Br)cc3)c2C#N)cc1 | 16 mm | 18 mm |  |  |  |  |  |  |  | 16 mm |  | 14 mm | 32 µg/mL (≈ 72.7 µM) | 12 mm | 32 µg/mL (≈ 72.7 µM) | 32 µg/mL (≈ 72.7 µM) | 32 µg/mL (≈ 72.7 µM) | 32 µg/mL (≈ 72.7 µM)
14 | COc1cc(-c2[nH]c(=S)nc(-n3nc(C)cc3C)c2C#N)cc(OC)c1OC | inactive | 11 mm | inactive |  |  | inactive |  |  |  | 11 mm |  | inactive |  | 12 mm | 32 µg/mL (≈ 80.5 µM) |  | 32 µg/mL (≈ 80.5 µM) | 32 µg/mL (≈ 80.5 µM)
15 | N#Cc1c(-c2ccc(Br)cc2)[nH]c(=S)n2nnnc12 | inactive | 14 mm | inactive |  |  | inactive |  |  |  | 13 mm |  | inactive |  | 12 mm | 32 µg/mL (≈ 96 µM) |  | 32 µg/mL (≈ 96 µM) | 16 µg/mL (≈ 48 µM)
16 | N#Cc1c(-c2ccc(Br)cc2)[nH]c(=S)n2c(=O)c(=O)[nH]nc12 | inactive | 13 mm |  | inactive | inactive | inactive |  |  | inactive | inactive |  | 17 mm | 16 µg/mL (≈ 42.5 µM) |  |  |  |  | 32 µg/mL (≈ 85.1 µM)

From ChEMBL document CHEMBL2434844, “Synthesis, antimicrobial, antioxidant activities of novel 6-aryl-5-cyano thiouracil derivatives” (Eur J Med Chem, 2013)
